For data set [1] the following is noted: prolonged incubation in various tissues; cited from earlier work.
The next data set has as its system EP24.16. Conditions: EP24.15 preferentially over EP24.16; cited from earlier work.
The target in a further data set is EP24.15. Conditions: read-out: Ki for inhibiting EP24.15; cited from earlier work.
For a further data set, the system named is male Sprague Dawley rats. The data set can be described thus: Bradykinin-induced thermal hyperalgesia, paw withdrawal latency. The settings on record: rat hindpaw i.pl., JA-2 5 μM 25 μl 30 min before BK 0.1 μM 25 μl; n=6-10. Format: in vivo. In outline: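 Male Sprague-Dawley rats (200-250 g), tested in the light phase after 30 min acclimation. Blinded Hargreaves thermal latency, with baseline set near 10 s and a 20 s cutoff, taken as the mean of triplicate readings at least 30 s apart. Intraplantar s.c. vehicle (50% DMSO/0.9% saline) or test compound (5 μM), 25 μl; latency read 30 min later. BK (0.1 or 1 μM, 25 μl) then injected into the same paw; latency read at 5 min.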

For data set [2] the following is noted: cited from earlier work.

One may read the Ki as the dissociation constant of the complex between target and ligand, obtained from inhibition or displacement.

Regarding `C[C@H](NC(CCc1ccccc1)C(=O)O)C(=O)NC(C)(C)C(=O)N[C@@H](Cc1ccc(O)cc1)C(=O)Nc1ccc(C(=O)O)cc1` (stereo partly drawn) [JA-2], in data set [1], the “retention of activity after incubation in tissues (stability)” value is on record as “retains its activity after prolonged incubation in various tissues”. Further, in the data set on EP24.16, the “times more potent at inhibiting EP24.15 than EP24.16 (selectivity)” value is on record as 20-30 fold. The Ki on EP24.15 was 23 nM. Further, the “effect on response to sub-threshold BK (0.1 μM), thermal hyperalgesia” value in the data set with male Sprague Dawley rats is “resulted in a nociceptive response”.

In the case of “N-[1-(R,S)-carboxy-3-phenylpropyl]-Ala-Ala-Tyr-p-aminobenzoate [cFP]”, in data set [2] (co-administered with Met-enkephalin-Arg-Gly-Leu and dynorphin A1-8), the “potentiation of antinociceptive effects of co-administered opioid peptides” value is “potentiate the antinociceptive effects”. In data set [2] (intracerebroventricular administration, time and dose-dependent), the antinociception result is “significant antinociception”.

Values taken from publication PMC3114295 (Pain, 2011).
